We go through 3 compounds from ChEMBL document CHEMBL1137359, “Potent and orally bioavailable 8-bicyclo[2.2.2]octylxanthines as adenosine A1 receptor antagonists” (J Med Chem, 2006).

A short description of series [1]: Solubility in octanol. The series is classed as physicochemical. In a few lines:
(§1)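 Solubility of each compound measured in sterile water for injection, 0.9% saline, 5% dextrose in water, ethanol and octanol; values in mg/mL from duplicate determinations per solvent, individual values varying <5%.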

Series [2] is described as follows: Solubility in ethanol. The series is classed as physicochemical. In a few lines:
as §1

A short description of series [3]: Aqueous solubility of the compound. In kind it is physicochemical. The conditions noted are these: water. In a few lines:
as §1

For series [4], the target named is T1, Adenosine receptor A1 (Homo sapiens, UniProt P30542).
T1 sequence (P30542 whole entry): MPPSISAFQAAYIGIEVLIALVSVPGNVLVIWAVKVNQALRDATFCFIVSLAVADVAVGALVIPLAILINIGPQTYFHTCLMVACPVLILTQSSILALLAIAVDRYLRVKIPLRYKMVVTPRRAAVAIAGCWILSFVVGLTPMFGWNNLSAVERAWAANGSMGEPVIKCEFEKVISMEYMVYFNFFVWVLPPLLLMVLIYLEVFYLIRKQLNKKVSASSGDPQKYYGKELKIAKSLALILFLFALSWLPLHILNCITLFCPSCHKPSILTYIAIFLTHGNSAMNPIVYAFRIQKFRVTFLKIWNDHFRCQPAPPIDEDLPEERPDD
Put plainly: Displacement of [125I]ABA from human adenosine A1 receptor expressed in CHOK1 cells. In kind it is cell-based, CHO-K1. In a few lines: (§2)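 Membranes from stably transfected CHO-K1 (hA1) or HEK (hA2A, hA2B, hA3) cells, 2 h at room temperature in 50 mM HEPES pH 7.4, 1 mM EDTA, 5 mM MgCl2, 1 U/mL adenosine deaminase. 5% DMSO final except hA3. Full curves 10^-11–10^-5 M, seven concentrations, four determinations each. Filtration, γ-counting, Ki derived.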

Series [5] has as its target Adenosine receptor A2a (Rattus norvegicus, UniProt P30543). As to the kind of experiment: Displacement of [3H]ZM-241385 from rat brain striatum adenosine A2A receptor. Summed up:
(§3)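 Crude membranes (10-20 µg protein) from rat brain cortex (A1, 2 nM 3H-CPX) or striatum (A2A, 0.5-1.2 nM 3H-ZM241385) incubated 90 min at room temperature in 50 mM Tris-HCl pH 7.4 with 2 U/mL adenosine deaminase. Stopped with ice-cold buffer, then vacuum filtration and scintillation counting. Ki from concentration-response displacement.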
For orientation: In a radioligand displacement assay an active substance lowers the binding of a labelled ligand.

Series [6] can be described thus: Solubility in 0.9% saline. In kind it is physicochemical. Summed up: as §1
A short description of series [7]: Solubility in 5% dextrose in water. The series is classed as physicochemical. In a few lines:
as §1

In the next series the target is T2, Adenosine receptor A3 (Homo sapiens, UniProt P0DMS8).
T2 sequence (P0DMS8 whole entry): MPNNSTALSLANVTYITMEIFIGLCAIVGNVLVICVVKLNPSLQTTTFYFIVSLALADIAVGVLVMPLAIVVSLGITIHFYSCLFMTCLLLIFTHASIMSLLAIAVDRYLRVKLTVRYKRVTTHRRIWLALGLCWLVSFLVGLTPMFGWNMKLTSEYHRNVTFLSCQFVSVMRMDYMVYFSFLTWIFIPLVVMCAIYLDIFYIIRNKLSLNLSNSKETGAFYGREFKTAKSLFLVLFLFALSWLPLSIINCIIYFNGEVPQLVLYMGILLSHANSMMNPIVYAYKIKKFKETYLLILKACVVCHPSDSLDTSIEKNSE
As to the kind of experiment: Displacement of [125I]ABA from human adenosine A3 receptor expressed in HEK cells. The series is classed as cell-based, HEK293. In a few lines: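 Membranes from stably transfected CHO-K1 (hA1) or HEK (hA2A, hA2B, hA3) cells, 2 h at room temperature in 50 mM HEPES pH 7.4, 1 mM EDTA, 5 mM MgCl2, 1 U/mL adenosine deaminase. 5% DMSO final except hA3. Radioligands: 0.3 nM (hA1) or 0.6 nM (hA3) 125I-ABA, 0.7 nM 125I-ZM241385, 0.5 nM A2B ligand. Full curves 10^-11–10^-5 M, seven concentrations, four determinations each. Filtration, γ-counting, Ki derived.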

Series [8] has as its target T3, Adenosine receptor A1 (Rattus norvegicus, UniProt P25099).
T3 sequence (P25099 whole entry): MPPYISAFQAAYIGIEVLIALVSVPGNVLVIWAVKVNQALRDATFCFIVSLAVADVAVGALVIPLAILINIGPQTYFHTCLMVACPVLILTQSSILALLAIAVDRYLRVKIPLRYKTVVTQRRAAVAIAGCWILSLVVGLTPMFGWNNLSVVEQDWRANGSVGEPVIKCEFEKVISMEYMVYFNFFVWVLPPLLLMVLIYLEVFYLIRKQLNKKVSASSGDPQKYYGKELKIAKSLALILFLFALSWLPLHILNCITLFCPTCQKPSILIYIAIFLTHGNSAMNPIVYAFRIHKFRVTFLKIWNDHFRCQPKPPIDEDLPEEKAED
Put plainly: Displacement of [3H]CPX from rat brain cortex adenosine A1 receptor. Summed up: as §3

The nature of series [9]: Clearance in Beagle dog at 1 mg/kg, po. The conditions noted are these: in vivo. The series is classed as ADME, organism-based, Canis lupus familiaris. Set-up: dose 1 mg/kg, route oral. Summed up:
(§4)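 Pharmacokinetics after one oral dose in male Sprague-Dawley rats (1 mg/kg, or 2 mg dose), beagle dogs and cynomolgus monkeys (1 mg/kg). Bioavailability, half-life, clearance and volume of distribution reported as mean ± variation.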

Series [10] can be described thus: Half life in Beagle dog at 1 mg/kg, po. On the set-up: dose 1 mg/kg, route oral. In kind it is ADME, organism-based, Canis lupus familiaris. The conditions noted are these: in vivo. Summed up: as §4
For series [11], the system named is Rattus norvegicus. Put plainly: Natriuretic effect in orally dosed rat. The series is classed as ADME, organism-based. The conditions noted are these: po. In a few lines:
(§5)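 Male Sprague-Dawley rats in metabolic cages dosed by gavage in 0.5% CMC suspension, 0.001-3 mg/kg (n=3-5 per group; vehicle n=3). Urine collected 4 h, volume measured gravimetrically, Na and K by flame photometry. Urine flow and UNaV expressed per hour, averaged over 4 h.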

The subject of series [12] is Rattus norvegicus. Put plainly: Volume of distribution in Sprague-Dawley rat at 1 mg/kg, po. In kind it is ADME, organism-based. Set-up: dose 1 mg/kg, route oral. The conditions noted are these: in vivo. Summed up: as §4
Series [13] addresses Adenosine receptor A2a (Homo sapiens, UniProt P29274). Put plainly: Displacement of [125I]ZM-241385 from human adenosine A2A receptor expressed in HEK cells. The series is classed as cell-based, HEK293. In a few lines:
as §2

The subject of another series is Canis familiaris. As to the kind of experiment: Volume of distribution in Beagle dog at 1 mg/kg, po. The series is classed as ADME, organism-based, Canis lupus familiaris. Set-up: dose 1 mg/kg, route oral. The conditions noted are these: in vivo. Summed up: as §4
Series [14] is described as follows: Clearance in cynomolgus monkey at 1 mg/kg, po. In kind it is ADME, organism-based, Macaca fascicularis. Set-up: dose 1 mg/kg, route oral. The conditions noted are these: in vivo. Summed up: as §4
A short description of series [15]: Clearance in Sprague-Dawley rat at 1 mg/kg, po. The series is classed as ADME, organism-based. On the set-up: dose 1 mg/kg, route oral. The conditions noted are these: in vivo. Summed up:
as §4

Series [16] is filed under the species Rattus norvegicus. As to the kind of experiment: Reversal of CPA inhibition of isoproterenol-stimulated rat atria. The conditions noted are these: Cardiac atrium. The series is classed as functional, organism-based. In a few lines: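 Isolated rat atria in Krebs buffer at 37 °C gassed with 95% O2/5% CO2, pH 7.4, stimulated with 30 nM isoproterenol. EC50 taken at 50% restoration, 5 atria per dose group.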

Series [17] is described as follows: Half life in cynomolgus monkey at 1 mg/kg, po. The conditions noted are these: in vivo. On the set-up: dose 1 mg/kg, route oral. In kind it is ADME, organism-based, Macaca fascicularis. Summed up:
as §4

A further series relates to Cynomolgus monkey. As to the kind of experiment: Volume of distribution in cynomolgus monkey at 1 mg/kg, po. The series is classed as ADME, organism-based, Macaca fascicularis. Set-up: dose 1 mg/kg, route oral. The conditions noted are these: in vivo. In a few lines:
as §4

The nature of series [18]: Oral bioavailability in cynomolgus monkey at 1 mg/kg, po. In kind it is ADME, organism-based, Macaca fascicularis. The conditions noted are these: in vivo. In a few lines:
as §4

Series [19] can be described thus: Oral bioavailability in Beagle dog at 1 mg/kg, po. In kind it is ADME, organism-based, Canis lupus familiaris. The conditions noted are these: in vivo. In a few lines: as §4
Series [20] is described as follows: Oral bioavailability in Sprague-Dawley rat at 1 mg/kg, po. In kind it is ADME, organism-based. The conditions noted are these: in vivo. Summed up: as §4
The test system of series [21] is Rattus norvegicus. As to the kind of experiment: Diuretic effect in orally dosed rat. The series is classed as ADME, organism-based. The conditions noted are these: Urine, po. In a few lines: as §5
The target of another series is T4, Adenosine receptor A2b (Homo sapiens, UniProt P29275).
T4 sequence (P29275 whole entry): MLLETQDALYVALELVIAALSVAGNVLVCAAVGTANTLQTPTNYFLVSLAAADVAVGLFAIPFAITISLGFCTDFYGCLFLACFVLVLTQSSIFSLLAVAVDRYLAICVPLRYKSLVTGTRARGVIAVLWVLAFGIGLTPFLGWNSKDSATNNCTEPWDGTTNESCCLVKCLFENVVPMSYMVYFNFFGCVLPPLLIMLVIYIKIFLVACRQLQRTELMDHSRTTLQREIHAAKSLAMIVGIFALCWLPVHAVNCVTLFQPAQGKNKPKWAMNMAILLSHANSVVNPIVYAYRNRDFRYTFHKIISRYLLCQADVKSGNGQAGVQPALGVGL
As to the kind of experiment: Displacement of [125I]3-(4-aminobenzyl)-8-phenyloxyacetate-1-propyl-xanthine from human adenosine A2B receptor expressed in HEK cells. In kind it is cell-based, HEK293. In a few lines:
as §2

Series [22] can be described thus: Half life in Sprague-Dawley rat at 1 mg/kg, po. The series is classed as ADME, organism-based. On the set-up: dose 1 mg/kg, route oral. The conditions noted are these: in vivo. In a few lines:
as §4

≈ marks a conversion by molar mass, not a printed value.

Adenosine receptor A2a (Rattus norvegicus, UniProt P30543), sequence (P30543 whole entry): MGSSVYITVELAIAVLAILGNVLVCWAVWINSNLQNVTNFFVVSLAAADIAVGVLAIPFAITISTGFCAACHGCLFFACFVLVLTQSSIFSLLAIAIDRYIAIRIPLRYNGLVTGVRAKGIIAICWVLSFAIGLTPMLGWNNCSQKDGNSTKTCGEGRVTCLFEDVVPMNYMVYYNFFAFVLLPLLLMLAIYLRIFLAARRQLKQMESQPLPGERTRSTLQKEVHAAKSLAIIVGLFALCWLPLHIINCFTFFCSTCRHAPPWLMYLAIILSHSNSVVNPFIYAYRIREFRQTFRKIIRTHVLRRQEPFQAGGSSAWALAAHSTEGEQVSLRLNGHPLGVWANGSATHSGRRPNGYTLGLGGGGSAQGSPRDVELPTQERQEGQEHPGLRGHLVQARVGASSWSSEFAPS
Adenosine receptor A2a (Homo sapiens, UniProt P29274), sequence (P29274 whole entry): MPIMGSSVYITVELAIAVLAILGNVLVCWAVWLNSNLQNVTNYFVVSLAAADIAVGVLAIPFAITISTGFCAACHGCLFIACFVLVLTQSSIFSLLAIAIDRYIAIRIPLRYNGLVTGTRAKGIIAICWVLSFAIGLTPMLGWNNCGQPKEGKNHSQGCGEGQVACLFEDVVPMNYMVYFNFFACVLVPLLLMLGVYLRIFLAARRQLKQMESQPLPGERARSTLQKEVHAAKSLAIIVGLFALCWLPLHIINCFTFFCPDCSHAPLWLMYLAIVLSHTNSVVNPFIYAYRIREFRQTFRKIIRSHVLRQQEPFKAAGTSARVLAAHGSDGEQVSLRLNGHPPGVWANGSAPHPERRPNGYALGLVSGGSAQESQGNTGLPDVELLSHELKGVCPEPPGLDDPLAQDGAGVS

Broadly, the solubility is the dissolved amount per volume that the medium holds. Broadly, the Ki is the equilibrium dissociation constant of an inhibitor or competing ligand from its target. Take `CCCn1c(=O)c2[nH]c([C@H]3CC4C[C@@H]3[C@H]3O[C@@H]43)nc2n(CCC)c1=O`: the solubility in [1] worked out at 4600 µg/mL (≈ 13.4 mM); in [2], 85300 µg/mL (≈ 248 mM); in series [3], 460 µg/mL (≈ 1.34 mM); in [6], 430 µg/mL (≈ 1.25 mM); in [7] it was 250 µg/mL (≈ 0.726 mM). Also, the Ki on Adenosine receptor A1 [4] was 12 nM; on Adenosine receptor A2a [5], 1250 nM; on Adenosine receptor A3, 4810 nM; on Adenosine receptor A1 [8] it was 0.7 nM.

Broadly, the CL/F is clearance divided by bioavailability, as obtained after extravascular dosing. What is called half-life is the time in which the quantity being followed falls by half. One may read the ED50 as the dose at which the effect has come halfway, by size or by number of responders. One may read the EC50 as the concentration needed to bring the measured effect to its halfway point. For orientation: bioavailability means dose-corrected exposure relative to a reference, in per cent. Turning to `CCCn1c(=O)c2[nH]c([C@]34CC[C@](CCC(=O)O)(CC3)CC4)nc2n(CCC)c1=O`, the CL/F in [9] came out at 11.8 mL/min/kg; in [14], 5.82 mL/min/kg; in series [15] it was 1.56 mL/min/kg. The half-life in [10] is 6.4 h; in [17], 11.1 h; in series [22] it was 3.14 h. Also, the ED50 with Rattus norvegicus [11] and in the series with Rattus norvegicus [21] was 0.015 mg/kg throughout. The results for the Vdss in the series on Rattus norvegicus [12], with Canis familiaris and in the series with Cynomolgus monkey were 0.32 L/kg, 2.64 L/kg and 4.25 L/kg, respectively. Besides, the Ki is 6410 nM on Adenosine receptor A2a [13]; 2440 nM on Adenosine receptor A2a [5]; above 10000 nM at Adenosine receptor A3; 1.3 nM at Adenosine receptor A1 [8]; 90 nM at Adenosine receptor A2b. The results for the solubility in series [3], in series [6] and in [7] were 24400 µg/mL (≈ 58.6 mM), 25400 µg/mL (≈ 61 mM) and 12400 µg/mL (≈ 29.8 mM), respectively. Also, the EC50 in the series filed under Rattus norvegicus [16] came to 16.1 nM. In the series filed under Rattus norvegicus [16] (read-out: pA2 (converted)), the Kb was 0.158 nM. For the same compound, the bioavailability in series [18] came to 94%; in [19], 78%; in series [20], 99%.

For the compound `CCCn1c(=O)c2nc([C@]34CC[C@](CC(=O)O)(CC3)CC4)[nH]c2n(CCC)c1=O`, the inhibition constant Ki at Adenosine receptor A2a [5] was 8960 nM; at Adenosine receptor A1 [8], 22.5 nM.
